The values that follow come from PMC7771113 (International Journal for Parasitology: Drugs and Drug …, 2020).

Read-outs that look alike come from different tables or passages of the source. Where only a bound is given, the exact number is not on record here.

Data set [1] has as its system i. p. (intra peritoneal) macrophages. The experiment in a line: Cytotoxicity assay in host cells. Type of data set: cell-based, mouse. The note with it: read-out: Macrophages CC50; 48h.
The subject of data set [2] is histone H4 (lys16) acetylation in T. gondii. As to the kind of experiment: Western blot of histone H4 acetylation in treated tachyzoites. It counts as cell-based, Toxoplasma gondii. The note with it: 0,2 μM SAHA, 1 μM TST, 48 h. A digest of the protocol:
(§1)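 Infected NDHF fibroblasts were treated for 48 h. Tachyzoites were released by 30G needle passage, pelleted at 2000 rcf for 10 min and filter-purified; 10^6 parasites were cryolysed with protease inhibitors. Primary antibodies, 1 h: H3 and acetyl-H3 Lys9/14 each 1:1000; H4 1:3000, acetyl-H4 Lys16 1:1000; α-tubulin 1:1000, acetylated α-tubulin 1:2000. Detection by HRP secondaries and ECL. Bands from three experiments were normalised to GAPDH, and acetylated/total ratios were computed.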

In data set [3] the test system is histone H3 (Lys 9/14) acetylation in T. gondii. As to the kind of experiment: Western blot of histone H3 acetylation in treated tachyzoites. It counts as cell-based, Toxoplasma gondii. Conditions: 0,2 μM SAHA, 1 μM TST, 48 h. A digest of the protocol: as §1
In a further data set the test system is T. gondii RH tachyzoites. The experiment in a line: Fluorescence microscopy of cell division and apicoplast. Type of data set: cell-based, Toxoplasma gondii. Conditions: 1 μM TST, 0.1 μM SAHA, 24 h; for effect on apicoplast: ACP-YFP tachyzoites. The procedure, abridged:
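NDHF fibroblasts were infected with RH-ACP-YFP tachyzoites and treated for 24 h, then fixed 40 min in 4% formaldehyde/PBS and permeabilised 15 min in 0.5% Triton X-100. Staining used anti-SAG1 and rabbit anti-centrin1 (1:1000), Alexa secondaries (1:800) and Hoechst (0.5 μg/mL). Daughter budding was also examined in RH-infected cells with anti-IMC1 (1:1000). Imaging by confocal and SR-SIM; two independent experiments.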

Data set [4] relates to T. gondii RH-ACP-YFP tachyzoite mitochondria. As to the kind of experiment: MitoTracker fluorescence analysis of parasite mitochondria. The note with it: 1 μM TST, 0.1 μM SAHA, 24 h. Type of data set: cell-based, Toxoplasma gondii. A digest of the protocol:
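NDHF fibroblasts infected with RH-ACP-YFP tachyzoites were treated for 24 h, then incubated with 50 nM MitoTracker Red CMXRos for 45 min. Mitochondrial membrane potential and partitioning were assessed by confocal and SR-SIM imaging. Two independent experiments.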

Data set [5] is described as follows: Cytotoxicity assay in host cells. Type of data set: cell-based. The note with it: mouse, primary microglial cultures (mixed astrocytes/microglia).
The subject of data set [6] is T. gondii ME49 strain (type II) tachyzoites. As to the kind of experiment: Effect on tachyzoites of the ME49 strain in NDHF fibroblasts. It counts as cell-based, Toxoplasma gondii. The note with it: 1 μM TST, 0.1 μM SAHA, 24 h.
Data set [7] is described as follows: Cytotoxicity assay in host cells. It counts as cell-based, Human. Conditions: human, NDHF fibroblasts; for CC50 at 48 h: NDHF CC50, 48h.
For data set [8], the system named is bradyzoites of the EGS strain. The experiment in a line: Activity against bradyzoites of the EGS strain in 96 h-infected NDHF fibroblasts. Conditions: 48 h; for proliferation or viability of bradyzoites: 1 and 5 μM TST, 0.1 μM SAHA. It counts as cell-based, Toxoplasma gondii. A digest of the protocol: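 Tachyzoites of the EGS strain expressing SAG1mCherry/BAG1sfGFP were grown in NDHF fibroblasts for 96 h, when bradyzoite conversion and spontaneous cyst formation are higher, then treated for 48 h. DMSO was at most 0.1% (v/v). Bradyzoites were imaged by fluorescence microscopy and fluorescence intensity was quantified. Two independent experiments; one-way ANOVA with Bonferroni test.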

For data set [9], the system named is T. gondii EGS strain (atypical, I/III). As to the kind of experiment: Antiproliferative assay, tachyzoites of EGS strain. The note with it: Toxoplasma gondii, 48 h, read-out: T. gondii EGS IC50. It counts as cell-based.
The subject of another data set is T. gondii α-tubulin. The experiment in a line: Western blot of α-tubulin and acetylated α-tubulin in treated tachyzoites. It counts as cell-based, Toxoplasma gondii. The note with it: 1 μM TST, 0.1 μM SAHA, 48 h. The procedure, abridged: as §1
A general note: Immunoblotting shows a protein as a band on a membrane.

Another data set deals with NDHF fibroblasts. The experiment in a line: Cytotoxicity assay in host cells. It counts as cell-based, Human.
For data set [10], the system named is T. gondii RH strain (type I) tachyzoites. As to the kind of experiment: Antiproliferative assay, tachyzoites of RH strain in LLC-MK2 cells. Type of data set: cell-based. Conditions: Toxoplasma gondii.
Another data set has as its system T. gondii. The note with it: cited from earlier work.
Data set [11] deals with H4 acetylation in T. gondii. The note with it: ref Bougdour et al., 2009; cited from earlier work.

For `O=C(CCCCCCC(=O)Nc1ccccc1)NO` [SAHA, Suberoylanilide Hydroxamic Acid], the CC50 in data set [1] was 4.61 µM. Moreover, the “acetylation levels of H4 (lys16), rH4ac/rH4” value in [2] is reported as “modest increase”. Further, in [3], the “acetylation levels of H3 (Lys 9/14), rH3ac/rH3” value was “modest increase”. Further, in the data set on T. gondii RH tachyzoites, the “effect on cell division / daughter cell budding” value was “masses of damaged parasites showing several centrosomes” and the effect on apicoplast result is listed as “apicoplast fragmentation”. Besides, the “effect on parasite mitochondria (Mitotracker)” value in [4] was “mitochondrion fragmentation”. In data set [5], this molecule yielded a CC50 at 48 h of more than 20 µM. In data set [6], the “tachyzoite proliferation, ME49 strain” value was “inhibit tachyzoite proliferation significantly”. In data set [7], this molecule returned a CC50 at 48 h of more than 20 µM. Also, the “amount of bradyzoites in the culture” value in data set [8] (0.2 μM SAHA) is recorded as “maintained the same amount of bradyzoites in the culture as in the control”. Further, the “proliferation or viability of bradyzoites” value in [8] was “inhibited significantly”.
For the molecule `CN1CCc2c(c3ccccc3n2Cc2ccc(C(=O)NO)cc2)C1` [TST, Tubastatin A], the CC50 in [1] stood at 13.5 µM. The IC50 is 0.29 µM in [9]; 0.019 ± 0.001 µM in data set [10] (LLC-MK2, 24 h); 0.52 µM in data set [10] (LLC-MK2, 48 h, read-out: T. gondii RH IC50). In addition, the “acetylation levels of H4 (lys16), rH4ac/rH4” value in [2] is “significant increase”. In addition, the “tubulin acetylation levels, ratio rTubac/rTub” value in the data set on T. gondii α-tubulin was “no change”. Also, the “acetylation levels of H3 (Lys 9/14), rH3ac/rH3” value in data set [3] is “decrease below the levels of the untreated cells”. Besides, the “effect on cell division / daughter cell budding” value in the data set on T. gondii RH tachyzoites is reported as “formation of a rounded mass of parasites”. The effect on apicoplast entry with T. gondii RH tachyzoites is on record as “Alteration at the apicoplast partition”. Moreover, the “effect on parasite mitochondria (Mitotracker)” value in [4] is given as “reduction of the labeling intensity of mitochondria”. For the same molecule, the CC50 at 48 h in data set [5] and in [7] was more than 20 µM throughout. Moreover, the “tachyzoite proliferation, ME49 strain” value in data set [6] is given as “inhibit tachyzoite proliferation significantly”. The CC50 at 120 h in [7] (CC50, NDHF fibroblasts, treatment for 120 h with higher concentrations (20–80 μM)) came out at 29.9 µM. In the data set on NDHF fibroblasts (CC50 in NDHF after 120 h), the “CC50 times higher than the IC50 obtained for T. gondii” value was 57 times. The selective index entry with NDHF fibroblasts (in different types of mammalian cells after 48 h of treatment) is on record as “at least 20”. Further, the “proliferation or viability of bradyzoites” value in data set [8] is on record as “inhibited significantly”. Besides, the 90% effect level in [10] (LLC-MK2) (IC90) was put at 5 µM.
With `CCc1nc(N)nc(N)c1-c1ccc(Cl)cc1` [pyrimethamine], the IC50 with T. gondii (read-out: IC50 against T. gondii, ref Dubar et al., 2011, Martins-Duarte, 2006) is 0.12 µM.
As for `COc1cccc(CC(=O)Nc2ccc(C(=O)NO)cc2)c1` [N-hydroxy-4-[2-(3-methoxyphenyl)acetamido]benzamid], the IC50 in the data set on T. gondii (RH strain, ref Loeuillet et al., 2018) was 0.35 µM.
As for FR235222, in [11], the H4 acetylation entry was “increased H4 acetylation”.

For orientation: CC50 means the concentration giving 50% cytotoxicity. What is called IC50 is the concentration needed to halve the response being measured. Usually IC90 stands for the point of the concentration-response curve where the effect stands at 90%. Higher therefore signals weaker potency.
